Laboratory results: ChEMBL document CHEMBL1629687, “Minigenome-based reporter system suitable for high-throughput screening of compounds able to inhibit Ebolavirus replication and/or transcription” (Antimicrob Agents Chemother, 2010)

What was measured:
Ebolavirus = assay: Antiviral activity against Ebolavirus infected in african green monkey COS1 cells assessed as inhibition of viral replication after 32 hrs by luciferase reporter gene assay; assay type: functional, COS-1
Outline: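 Ebola minigenome assay, not live virus: COS-1 cells in suspension were batch-transfected with minireplicon and NP/VP35/L support plasmids, then plated in 96-well format. Compounds in DMSO were added at 10 μM final; DMSO-only wells served as controls. Luciferase was read after 32 h. Percent inhibition = 1 − (compound-well signal / mean DMSO-well signal) × 100.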

[1] = Cytotoxicity against african green monkey COS1 cells assessed as reduction in cell viability after 32 hrs by luminescent assay; assay type: cell-based, COS-1; details: chlorocebus aethiops, read-out: INH
Outline: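 Parallel plates of batch-transfected COS-1 cells received the same compounds in DMSO (10 μM final). Cell viability was measured with the CellTiter-Glo luminescent assay to flag cytotoxicity.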

Compound | inhibition (INH) (Ebolavirus) [%] | cytotoxicity at 32 h [1] [%]
CC[C@H]1CN2CCc3cc(OC)c(OC)cc3[C@@H]2C[C@@H]1C[C@H]1NCCc2cc(O)c(OC)cc21.Cl.Cl [CEPHAELINE DIHYDROCHLORIDE] | 99 | 14
COc1cccc2c1C(=O)c1c(O)c3c(c(O)c1C2=O)C[C@@](O)(C(=O)CO)C[C@@H]3O[C@H]1C[C@H](N)[C@H](O)[C@H](C)O1.Cl [DOXORUBICIN HYDROCHLORIDE] | 97 | 25
Cc1c2ccncc2c(C)c2c1[nH]c1ccccc12 [ELLIPTECINE] | 99 | 8
CC[C@H]1CN2CCc3cc(OC)c(OC)cc3[C@@H]2C[C@@H]1C[C@H]1NCCc2cc(OC)c(OC)cc21.Cl.Cl [EMETINE HYDROCHLORIDE] | 99 | 3
O=C1C=C2C(=CCOC2O)O1 (configuration not stated) [PATULIN] | 89 | 20
CC[C@@H](C(=O)[C@@H](C)[C@@H](O)[C@H](C)[C@@H]1O[C@@H]([C@@H](CC)C(=O)O)CC[C@@H]1C)[C@H]1O[C@]2(C=C[C@@H](O)[C@]3(CC[C@@](C)([C@H]4CC[C@](O)(CC)[C@H](C)O4)O3)O2)[C@H](C)C[C@@H]1C [SALINOMYCIN] | 86 | 17
